Measurements taken from ChEMBL document CHEMBL4376873, “Systematic Investigation of Lipophilicity Modulation by Aliphatic Fluorination Motifs” (J Med Chem, 2020).

Legend:
[1] = Solubility of compound in aqueous phosphate buffer at pH 7.4 after 24 hrs at 25 degC; format: physicochemical
[2] = target: Voltage-gated inwardly rectifying potassium channel KCNH2 (Homo sapiens, UniProt Q12809); assay: Inhibition of human ERG assessed as reduction in channel tail current by plate-based planar patch clamp assay
[3] = Intrinsic clearance in human liver microsomes; format: ADME, Microsome; settings: read-out: CLH
Outline: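 Metabolic turnover rate in human microsomes, compound added from DMSO stock; reported in μL/min/mg.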

[4] = Lipophilicity, logP of the compound by 19F NMR-based method; settings: octanol/water
[5] = Lipophilicity, logD of the compound at 7.4 by the shake flask method; format: physicochemical; settings: octanol/water, pH 7.4
Outline: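 Shake-flask partitioning at pH 7.4 (routine AstraZeneca method); concentrations determined by UV detection.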

[6] = Fraction unbound in 10% human plasma by equilibrium dialysis; format: ADME, cell-free
Outline: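 Equilibrium dialysis in 10% human plasma, compound added from DMSO stock; fraction unbound determined.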

[7] = Intrinsic clearance in rat hepatocytes assessed per million cells; format: ADME, cell-based, Hepatocyte; settings: read-out: CLH
Outline: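 Isolated rat hepatocytes diluted to 1x10⁶ cells/mL, compound added from DMSO stock; metabolism rate expressed as μL/min/10⁶ cells.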

Sequence of Voltage-gated inwardly rectifying potassium channel KCNH2 (Q12809 whole entry): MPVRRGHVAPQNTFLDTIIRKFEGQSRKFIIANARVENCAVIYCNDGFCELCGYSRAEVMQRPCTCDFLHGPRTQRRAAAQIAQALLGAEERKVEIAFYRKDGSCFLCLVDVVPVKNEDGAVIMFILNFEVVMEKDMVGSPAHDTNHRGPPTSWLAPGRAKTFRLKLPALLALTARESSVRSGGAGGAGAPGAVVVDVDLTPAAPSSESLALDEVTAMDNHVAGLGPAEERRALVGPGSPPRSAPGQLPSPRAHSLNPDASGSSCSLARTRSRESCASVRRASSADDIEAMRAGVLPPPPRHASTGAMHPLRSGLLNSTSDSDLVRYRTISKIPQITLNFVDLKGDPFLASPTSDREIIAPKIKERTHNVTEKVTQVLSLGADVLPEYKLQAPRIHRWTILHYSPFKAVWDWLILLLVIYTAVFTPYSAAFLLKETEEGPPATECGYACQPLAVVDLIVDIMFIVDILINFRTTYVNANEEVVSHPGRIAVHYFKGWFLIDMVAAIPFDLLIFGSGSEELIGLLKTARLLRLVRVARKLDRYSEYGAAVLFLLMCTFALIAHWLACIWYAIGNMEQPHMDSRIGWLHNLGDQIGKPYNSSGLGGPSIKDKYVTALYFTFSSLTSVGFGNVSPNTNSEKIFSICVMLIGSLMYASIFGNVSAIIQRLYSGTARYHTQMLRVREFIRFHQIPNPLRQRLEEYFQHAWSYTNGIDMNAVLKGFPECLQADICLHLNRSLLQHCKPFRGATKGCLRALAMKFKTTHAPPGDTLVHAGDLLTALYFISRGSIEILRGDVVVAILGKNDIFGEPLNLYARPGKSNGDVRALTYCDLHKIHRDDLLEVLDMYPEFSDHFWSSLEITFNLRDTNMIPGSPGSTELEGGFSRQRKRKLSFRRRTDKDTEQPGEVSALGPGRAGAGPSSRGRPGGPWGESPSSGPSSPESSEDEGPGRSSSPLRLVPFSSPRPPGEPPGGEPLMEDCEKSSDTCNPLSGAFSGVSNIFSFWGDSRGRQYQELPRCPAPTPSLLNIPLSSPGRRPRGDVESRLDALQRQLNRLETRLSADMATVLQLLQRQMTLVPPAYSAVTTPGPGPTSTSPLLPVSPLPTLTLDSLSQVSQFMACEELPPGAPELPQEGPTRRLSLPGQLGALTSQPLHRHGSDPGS

| logP [4] | Structure (SMILES) | also measured |
| --- | --- | --- |
|  | CCCCCOc1cccc(CCNCC(=O)N(C)C)c1.Cl | solubility at 24 h [1]: 779 µM; IC50 [2]: 1.8 µM |
|  | CCCCOc1cccc(CCNCC(=O)N(C)C)c1.Cl | solubility at 24 h [1]: 782 µM; IC50 [2]: 9.4 µM |
|  | CN(C)C(=O)CNCCc1cccc(OCCCC(C)(F)F)c1.Cl | solubility at 24 h [1]: 1000 µM; microsomal CLint [3]: 7 µL/min/mg; IC50 [2]: 7.6 µM |
| 1.6 | CN(C)C(=O)CNCCc1cccc(OCC(F)(F)C(C)(F)F)c1 |  |
| 1.1 | CN(C)C(=O)CNCCc1cccc(OCCC(C)(F)F)c1 |  |
| 1.12 | OCCC(F)(F)CC(F)(F)F |  |
| 1.04 | CCC(F)(F)C(C)O (stereo not given) |  |
| 0.84 | OCCC(F)CC(F)(F)F (stereo not given) |  |
| 2.8 | FC(F)(F)CCOc1ccc2[nH]ccc2c1 |  |
| 2.7 | CC(F)(F)COc1ccc2[nH]ccc2c1 |  |
| 1.25 | CCCC(F)(F)CO |  |
| 0.52 | OCCCC(F)C(F)F (stereo not given) |  |
| -0.29 | OCC(F)F |  |
| 2.8 | CC(F)[C@H](F)CCc1c[nH]c2ccccc12 (stereo not given in full) |  |
|  | CN(C)C(=O)CNCCc1cccc(OCCCC(F)(F)F)c1.Cl | logD [5]: 1.9; solubility at 24 h [1]: 900 µM; fraction unbound [6]: 0.47; microsomal CLint [3]: < 3 µL/min/mg; hepatocyte CLint [7]: 52 µL/min/1e6 cells |
| 0.29 | OCCC(F)C(F)F (stereo not given) |  |
| 0.29 | OCCCC(F)F |  |
| 0.92 | CCC(F)(F)CCO |  |
| 2.7 | FCC(F)[C@H](F)Cc1c[nH]c2ccccc12 (stereo not given in full) |  |
| 0.75 | CCC(F)CCO (stereo not given) |  |
| 0.04 | OCCC(F)F |  |
| 0.34 | CC(F)(F)CCO |  |
| 3.7 | CCCCc1c[nH]c2ccccc12 |  |

| logP [4] | Structure (SMILES) | also measured |
| --- | --- | --- |
| 0.67 | CCC(F)(F)CO |  |
| 0.66 | OCCC(F)(F)C(F)F |  |
| 0.87 | CC(F)(F)C(F)(F)CO |  |
| 1.53 | OCC(F)(F)C(F)C(F)(F)F (stereo not given) |  |
| 1.22 | OCCCC(F)C(F)(F)F (stereo not given) |  |
| 2.6 | FC(F)CCOc1ccc2[nH]ccc2c1 |  |
| 0.64 | CC(O)CCC(F)F (stereo not given) |  |
| 0.02 | CC(=O)N1CCC[C@H]1C(=O)OCC(F)F |  |
| 1.14 | CCCC(O)C(F)F (stereo not given) |  |
| 2.1 | OCCC(F)(F)C(F)(F)C(F)(F)F |  |
|  | CN(C)C(=O)CNCCc1cccc(OCCCCC(F)(F)F)c1.Cl | logD [5]: 2.3; solubility at 24 h [1]: > 1000 µM; fraction unbound [6]: 0.28; microsomal CLint [3]: 10 µL/min/mg; hepatocyte CLint [7]: 105 µL/min/1e6 cells; IC50 [2]: 9.6 µM |
| 0.6 | OCC(F)CC(F)(F)F (stereo not given) |  |
| 2.3 | FCC(F)COc1ccc2[nH]ccc2c1 (stereo not given) |  |
| 0.26 | CCC(F)CO (stereo not given) |  |
|  | CN(C)C(=O)CNCCc1cccc(OCCCC(F)(F)CF)c1.Cl | logD [5]: 1.6; solubility at 24 h [1]: 870 µM; fraction unbound [6]: 0.47; microsomal CLint [3]: < 3 µL/min/mg; hepatocyte CLint [7]: 34 µL/min/1e6 cells; IC50 [2]: 15 µM |
| 1.04 | OCC(F)(F)CC(F)(F)F |  |
| 0 | CCOC(=O)[C@@H]1CCCN1C(C)=O |  |
| 0.66 | OCCCCC(F)F |  |
| 2.9 | CCCOc1ccc2[nH]ccc2c1 |  |
| 0.68 | CC[C@H](F)[C@H](C)O (racemic) |  |
| 0.68 | CC[C@@H](F)[C@H](C)O (racemic) |  |
| 1.8 | CCCCOc1cccc(CCNCC(=O)N(C)C)c1 [EVENAMIDE] |  |

| Structure (SMILES) | logP [4] | also measured |
| --- | --- | --- |
| CN(C)C(=O)CNCCc1cccc(OCC(F)(F)C(F)(F)C(F)(F)F)c1 | 2.5 |  |
| OCCCC(F)CF (stereo not given) | 0.11 |  |
| CCCC(O)CF (stereo not given) | 0.74 |  |
| OCCCF | -0.26 |  |
| OCCCCF | 0.09 |  |
| CC(O)CCCF (stereo not given) | 0.42 |  |
| OCC(F)(F)C(F)(F)C(F)(F)C(F)F | 1.89 |  |
| OCCCC(F)(F)CF | 0.58 |  |
| OCCC(F)CF (stereo not given) | -0.12 |  |
| OCCC(F)(F)CF | 0.27 |  |
| FCCCOc1ccc2[nH]ccc2c1 | 2.5 |  |
| OCC(F)(F)F [TRIFLUOROETHANOL] | 0.36 |  |
